From ChEMBL document CHEMBL4428107 (Bioorg Med Chem, 2016)

Experiments:
Histone deacetylase 2 = Histone deacetylase 2 (Homo sapiens, UniProt Q92769); test: Inhibition of full length recombinant human HDAC2 expressed in baculovirus expression system using fluorogenic peptide RHKK(Ac) as substrate by fluorescence assay
HCT-116 = test: Antiproliferative activity against human HCT116 cells assessed as reduction in cell viability after 72 hrs by MTS-PMS assay; format: functional; conditions: Homo sapiens, HCT-116, 72 h
In short: (§1)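 MTS-PMS viability test. Cells were seeded at 3,000/well and left 24 h at 37 °C, 5% CO2, then exposed to compound for 72 h. Screening was at 50 μM for HCT116 and MCF-7 and […], with final DMSO ≤1%. MTS:PMS was mixed 20:1, added for 3 h, and absorbance read at 490 nm. At least two independent runs were done, each in triplicate.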

MCF7 = test: Antiproliferative activity against human MCF7 cells assessed as reduction in cell viability after 72 hrs by MTS-PMS assay; conditions: MCF7, 72 h
MDA-MB-231 = test: Antiproliferative activity against human MDA-MB-231 cells assessed as reduction in cell viability after 72 hrs by MTS-PMS assay; format: functional; conditions: MDA-MB-231, 72 h; in short: as §1
MOLT-4 = test: Antiproliferative activity against human MOLT4 cells assessed as reduction in cell viability after 70 hrs by Quanti-blue assay; format: functional; conditions: Homo sapiens, MOLT-4, 70 h
In short: (§2)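 Quanti-Blue viability kit. HuT-78 and Molt-4 cells were grown in RPMI-1640 and seeded at 10^5 cells/mL. Compounds were screened at 50 μM for 70 h, with detection reagent present for the final 2 h. Fluorescence was read at ex 530/em 590 nm. IC50 from dose-response came from linear regression. Three independent runs.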

HuT78 = test: Antiproliferative activity against human HUT78 cells assessed as reduction in cell viability after 70 hrs by Quanti-blue assay; format: functional; conditions: Homo sapiens, HuT78, 70 h; in short: as §2
[1] = Antiproliferative activity against human PBMC assessed as reduction in cell viability after 70 hrs by Quanti-blue assay; format: cell-based
In short: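 QB fluorescence viability assay; hPBMCs purified by density centrifugation from purchased human blood, stored frozen, resuspended in RPMI-1640 with 10% heat-inactivated FBS, HEPES, pyruvate, non-essential amino acids and BME; seeded at 10^6 cells/mL. Compounds at 50 μM, 70 h plus 2 h with detection reagent; λex 530/λem 590 nm. Three independent repeats.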

[2] = Immunomodulatory activity in human TALL-104 cells assessed as effect on degranulation by measuring augmentation of CD3-stimulated anti-LAMP fluorescence at 100 uM preincubated for 30 mins followed by anti-LAMP addition and incubated for 50 mins in the dark by flow cytometric analysis relative to control; format: functional

Chain of Histone deacetylase 2 (Q92769 whole entry): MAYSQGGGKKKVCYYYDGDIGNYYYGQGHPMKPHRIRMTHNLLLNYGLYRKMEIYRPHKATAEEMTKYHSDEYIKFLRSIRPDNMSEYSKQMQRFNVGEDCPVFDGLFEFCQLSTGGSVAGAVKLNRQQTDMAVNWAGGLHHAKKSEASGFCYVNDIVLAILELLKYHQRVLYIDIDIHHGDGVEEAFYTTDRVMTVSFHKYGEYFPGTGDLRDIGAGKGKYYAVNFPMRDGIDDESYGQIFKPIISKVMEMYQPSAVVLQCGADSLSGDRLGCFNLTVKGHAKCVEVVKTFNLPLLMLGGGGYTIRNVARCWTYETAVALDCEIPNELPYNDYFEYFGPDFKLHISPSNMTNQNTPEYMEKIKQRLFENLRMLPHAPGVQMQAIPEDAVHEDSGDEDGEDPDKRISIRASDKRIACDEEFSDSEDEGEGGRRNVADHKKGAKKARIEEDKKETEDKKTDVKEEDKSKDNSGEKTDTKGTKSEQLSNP

## CCNC(=O)NCCCC(=O)NCCc1ccccc1
Histone deacetylase 2
  IC50: > 1 µM
HCT-116
  GI50: > 50 µM
MCF7
  GI50: > 50 µM
MDA-MB-231
  GI50: > 50 µM
MOLT-4
  GI50: > 50 µM
HuT78
  GI50: > 50 µM
[1]
  GI50 at 70 h: > 50 µM
[2]
  Activity: 106%

## CCCC(=O)NCCCC(=O)NCCc1ccccc1
Histone deacetylase 2
  IC50: > 1 µM
HCT-116
  GI50: > 50 µM
MCF7
  GI50: > 50 µM
MDA-MB-231
  GI50: > 50 µM
MOLT-4
  GI50: > 50 µM
HuT78
  GI50: > 50 µM
[1]
  GI50 at 70 h: > 50 µM
[2]
  Activity: 101%

## CCOC(=O)NCCCC(=O)Nc1nccs1
Histone deacetylase 2
  IC50: > 1 µM
HCT-116
  GI50: > 50 µM
MCF7
  GI50: > 50 µM
MDA-MB-231
  GI50: > 50 µM
MOLT-4
  GI50: > 50 µM
HuT78
  GI50: > 50 µM
[1]
  GI50 at 70 h: > 50 µM
[2]
  Activity: 91%

## O=C(CCCNC(=O)OCc1ccccc1)NCCc1ccccc1
Histone deacetylase 2
  IC50: > 1 µM
HCT-116
  GI50: > 50 µM
MCF7
  GI50: > 50 µM
MDA-MB-231
  GI50: > 50 µM
MOLT-4
  GI50: > 50 µM
HuT78
  GI50: > 50 µM
[1]
  GI50 at 70 h: > 50 µM
[2]
  Activity: 79%

## CC(=O)NCCCC(=O)NCCc1ccccc1
Histone deacetylase 2
  IC50: > 1 µM
HCT-116
  GI50: > 50 µM
MCF7
  GI50: > 50 µM
MDA-MB-231
  GI50: > 50 µM
MOLT-4
  GI50: > 50 µM
HuT78
  GI50: > 50 µM
[1]
  GI50 at 70 h: > 50 µM
[2]
  Activity: 83%

## CC(=O)SCCC(=O)NCCCC(=O)NCCc1ccccc1
Histone deacetylase 2
  IC50: > 1 µM
HCT-116
  GI50: > 50 µM
MCF7
  GI50: > 50 µM
MDA-MB-231
  GI50: > 50 µM
MOLT-4
  GI50: > 50 µM
HuT78
  GI50: > 50 µM
[1]
  GI50 at 70 h: > 50 µM
[2]
  Activity: 77%

## COC(=O)NCCCC(=O)NCCc1ccccc1
Histone deacetylase 2
  IC50: > 1 µM
HCT-116
  GI50: > 50 µM
MCF7
  GI50: > 50 µM
MDA-MB-231
  GI50: > 50 µM
MOLT-4
  GI50: > 50 µM
HuT78
  GI50: > 50 µM
[1]
  GI50 at 70 h: > 50 µM
[2]
  Activity: 81%

## CCOC(=O)NCCCCC(=O)NCCc1ccccc1
Histone deacetylase 2
  IC50: > 1 µM
HCT-116
  GI50: > 50 µM
MCF7
  GI50: > 50 µM
MDA-MB-231
  GI50: > 50 µM
MOLT-4
  GI50: > 50 µM
HuT78
  GI50: > 50 µM
[1]
  GI50 at 70 h: > 50 µM
[2]
  Activity: 83%

## CCOC(=O)NCCCCCC(=O)NCCc1ccccc1
Histone deacetylase 2
  IC50: > 1 µM
HCT-116
  GI50: > 50 µM
MCF7
  GI50: > 50 µM
MDA-MB-231
  GI50: > 50 µM
MOLT-4
  GI50: > 50 µM
HuT78
  GI50: > 50 µM
[1]
  GI50 at 70 h: > 50 µM
[2]
  Activity: 98%

## CCOC(=O)NCCC(=O)NCCCCc1ccccc1
Histone deacetylase 2
  IC50: > 1 µM
HCT-116
  GI50: > 50 µM
MCF7
  GI50: > 50 µM
MDA-MB-231
  GI50: > 50 µM
MOLT-4
  GI50: > 50 µM
HuT78
  GI50: > 50 µM
[1]
  GI50 at 70 h: > 50 µM
[2]
  Activity: 83%

## O=C(CCCNC(=O)c1ccccc1)NCCc1ccccc1
Histone deacetylase 2
  IC50: > 1 µM
HCT-116
  GI50: > 50 µM
MCF7
  GI50: > 50 µM
MDA-MB-231
  GI50: > 50 µM
MOLT-4
  GI50: > 50 µM
HuT78
  GI50: > 50 µM
[1]
  GI50 at 70 h: > 50 µM
[2]
  Activity: 85%

## CCOC(=O)NCCCC(=O)N[C@@H](Cc1ccccc1)C(=O)OC
Histone deacetylase 2
  IC50: > 1 µM
HCT-116
  GI50: > 50 µM
MCF7
  GI50: > 50 µM
MDA-MB-231
  GI50: > 50 µM
MOLT-4
  GI50: > 50 µM
HuT78
  GI50: > 50 µM
[1]
  GI50 at 70 h: > 50 µM
[2]
  Activity: 90%

## CCNC(=O)OCCCC(=O)NCCc1ccccc1
Histone deacetylase 2
  IC50: > 1 µM
HCT-116
  GI50: > 50 µM
MCF7
  GI50: > 50 µM
MDA-MB-231
  GI50: > 50 µM
MOLT-4
  GI50: > 50 µM
HuT78
  GI50: > 50 µM
[1]
  GI50 at 70 h: > 50 µM
[2]
  Activity: 100%

## CCOC(=O)NCCCCCC(=O)Nc1ccccc1
Histone deacetylase 2
  IC50: > 1 µM
HCT-116
  GI50: > 50 µM
MCF7
  GI50: > 50 µM
MDA-MB-231
  GI50: > 50 µM
MOLT-4
  GI50: > 50 µM
HuT78
  GI50: > 50 µM
[1]
  GI50 at 70 h: > 50 µM

## CCC(=O)NCCCC(=O)NCCc1ccccc1
Histone deacetylase 2
  IC50: > 1 µM
HCT-116
  GI50: > 50 µM
MCF7
  GI50: > 50 µM
MOLT-4
  GI50: > 50 µM
HuT78
  GI50: > 50 µM
[1]
  GI50 at 70 h: > 50 µM
[2]
  Activity: 91%
